ChEMBL document CHEMBL1914454, “Novel N-linked aminopiperidine inhibitors of bacterial topoisomerase type II: broad-spectrum antibacterial agents with reduced hERG activity” (J Med Chem, 2011)
Values after ≈ are worked out from the molar mass of the structure shown.

Key:
[1] = system: Pseudomonas aeruginosa; assay: Antibacterial activity against Pseudomonas aeruginosa PAO1 after 18 to 24 hrs by broth microdilution method; assay type: functional
Procedure, shortened: (§1)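 Broth microdilution following CLSI guidelines in Mueller Hinton broth. Compounds in DMSO, diluted to 2% DMSO final, 11 doubling dilutions from 64 to 0.06 μg/mL. Incubated at 35 °C for 18−24 h; growth read by absorbance at 620 nm.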

[2] = system: Escherichia coli; assay: Antibacterial activity against Escherichia coli W3110 after 18 to 24 hrs by broth microdilution method; assay type: functional; conditions: K-12 substr. W3110; procedure, shortened: as §1
[3] = Inhibition of Escherichia coli ATPase activity of topoisomerase 4 ParC/ParE subunit assessed as reduction in inorganic phosphate production after 24 hrs by ammonium molybdate/malachite-green based assay
Procedure, shortened: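 Each reaction contained 0.5 nM each of E. coli ParC and ParE, 0.16 mM ATP and 0.005 mg/mL sheared salmon sperm DNA in 20 mM Tris pH 8.0 with 50 mM ammonium acetate, 8.0 mM MgCl₂, 0.5 mM EDTA, 5 mM DTT, 2.5% glycerol and 0.005% Brij-35. Compound dilution series; 24 h at room temperature. Quenched with malachite green; absorbance read at 650 nm. IC50 is the mean of three replicate experiments.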

[4] = Clearance in Wistar Han rat at 4 mg/kg, iv; assay type: ADME, organism-based; design: dose 4 mg/kg, route intravenous; conditions: in vivo
Procedure, shortened: (§2)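 Groups of three Wistar Han rats received a bolus injection into a cannulated jugular vein. Serial 200 μL whole-blood samples taken over time; plasma drug measured by LC-MS/MS; parameters estimated by noncompartmental analysis.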

[5] = Fraction unbound in human plasma at 10 uM after 16 hrs by equilibrium dialysis
[6] = AUC in Wistar Han rat at 4 mg/kg, iv; assay type: ADME, organism-based; design: dose 4 mg/kg, route intravenous; conditions: plasma; procedure, shortened: as §2
[7] = system: Mus musculus; assay: AUC (infinity) in Staphylococcus aureus ARC516 infected in CD1 mouse neutropenic thigh infection model at 48 mg/kg, ip qd by LC-MS/MS analysis; assay type: ADME, organism-based; design: dose 48 mg/kg, route intraperitoneal, time infinity; conditions: in vivo
Procedure, shortened: (§3)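 CD-1 mice made neutropenic with ip cyclophosphamide (150 mg/kg day −4, 100 mg/kg day −1), thigh-infected with S. aureus ARC516 (target 5 × 10⁵ cfu/thigh). Dosed ip once daily starting 2 h post-infection, in 5% dextrose with lactic acid, pH 5.0. Groups of three sacrificed at timed intervals; cardiac-puncture blood; plasma analysed by LC-MS/MS; noncompartmental analysis.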

[8] = system: Staphylococcus aureus; assay: Antibacterial activity against Staphylococcus aureus ARC516 infected in CD1 mouse neutropenic thigh infection model assessed as 1 log reduction in colony forming unit per […] at 48 mg/kg, ip qd administered 2 hrs post-infection measured 24 hrs post-treatment relative to vehicle treated control; assay type: functional; conditions: route intraperitoneal
Procedure, shortened: (§4)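 CD-1 mice were made neutropenic with ip cyclophosphamide, 150 mg/kg at 4 days and 100 mg/kg at 1 day before infection. Methicillin-susceptible strain, target inoculum 5 × 10⁵ cfu/thigh. Groups of five received ip drug q.d. in 5% dextrose with lactic acid, pH 5.0, starting 2 h post-infection; five mice got vehicle. At 24 h, thighs were homogenized, plated on tryptic soy agar and incubated at 37 °C overnight for cfu.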

[9] = AUC in Beagle dog at 3 mg/kg, iv; assay type: ADME, organism-based, Canis lupus familiaris; design: dose 3 mg/kg, route intravenous; conditions: plasma
Procedure, shortened: (§5)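 Plasma was sampled from 0 to 24 h and drug measured by LC–MS/MS. Parameters came from noncompartmental analysis.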

[10] = system: Staphylococcus aureus; assay: Antibacterial activity against Staphylococcus aureus ARC516 infected in CD1 mouse neutropenic thigh infection model assessed as 1 log reduction in colony forming unit per […] at 36 mg/kg, ip qd administered 2 hrs post-infection measured 24 hrs post-treatment relative to vehicle treated control; assay type: functional; conditions: route intraperitoneal; procedure, shortened: as §4
[11] = system: Staphylococcus aureus; assay: Antibacterial activity against Staphylococcus aureus ARC516 infected in CD1 mouse neutropenic thigh infection model assessed as 1 log reduction in colony forming unit per […] at 12 mg/kg, ip qd administered 2 hrs post-infection measured 24 hrs post-treatment relative to vehicle treated control; assay type: functional; conditions: route intraperitoneal; procedure, shortened: as §4
[12] = system: Mus musculus; assay: AUC (infinity) in Staphylococcus aureus ARC516 infected in CD1 mouse neutropenic thigh infection model at 24 mg/kg, ip qd by LC-MS/MS analysis; assay type: ADME, organism-based; design: time infinity, dose 24 mg/kg, route intraperitoneal; conditions: in vivo; procedure, shortened: as §3
[13] = Octanol-phosphate buffer partition coefficient, log D of the compound at pH 7.4 by LC/MS/UV analysis; conditions: octanol/phosphate buffer
[14] = system: Staphylococcus aureus; assay: Antibacterial activity against Staphylococcus aureus ARC516 infected in CD1 mouse neutropenic thigh infection model assessed as 1 log reduction in colony forming unit per […] at 24 mg/kg, ip qd administered 2 hrs post-infection measured 24 hrs post-treatment relative to vehicle treated control; assay type: functional; conditions: route intraperitoneal; procedure, shortened: as §4
[15] = Volume of distribution in Beagle dog at 3 mg/kg, iv; assay type: ADME, organism-based, Canis lupus familiaris; design: dose 3 mg/kg, route intravenous; conditions: in vivo; procedure, shortened: as §5
[16] = system: Mus musculus; assay: AUC (infinity) in Staphylococcus aureus ARC516 infected in CD1 mouse neutropenic thigh infection model at 12 mg/kg, ip qd by LC-MS/MS analysis; assay type: ADME, organism-based; design: time infinity, dose 12 mg/kg, route intraperitoneal; conditions: in vivo; procedure, shortened: as §3
[17] = Half life in Wistar Han rat at 4 mg/kg, iv; assay type: ADME, organism-based; design: dose 4 mg/kg, route intravenous; conditions: in vivo; procedure, shortened: as §2
[18] = system: Streptococcus pneumoniae; assay: Antibacterial activity against penicillin-susceptible Streptococcus pneumoniae D39 after 18 to 24 hrs by broth microdilution method; assay type: functional
Procedure, shortened: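 CLSI broth microdilution in 2.2% (w/v) Mueller Hinton broth with 0.65% (v/v) lysed horse blood. Compounds diluted from DMSO to 2% DMSO final, 11 doubling dilutions from 64 to 0.06 μg/mL. Incubated at 35 °C for 18−24 h; read at 620 nm.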

[19] = Half life in Beagle dog at 3 mg/kg, iv; assay type: ADME, organism-based, Canis lupus familiaris; design: dose 3 mg/kg, route intravenous; conditions: in vivo; procedure, shortened: as §5
[20] = molecular target: Voltage-gated inwardly rectifying potassium channel KCNH2 (Homo sapiens, UniProt Q12809); assay: Inhibition of human ERG by ionworks HT assay
[21] = Clearance in Beagle dog at 3 mg/kg, iv; assay type: ADME, organism-based, Canis lupus familiaris; design: dose 3 mg/kg, route intravenous; conditions: in vivo; procedure, shortened: as §5
[22] = system: Mus musculus; assay: AUC (infinity) in Staphylococcus aureus ARC516 infected in CD1 mouse neutropenic thigh infection model at 36 mg/kg, ip qd by LC-MS/MS analysis; assay type: ADME, organism-based; design: dose 36 mg/kg, route intraperitoneal, time infinity; conditions: in vivo
Procedure, shortened: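 Plasma exposure in CD-1 mice, measured for analysis of the efficacy studies. Groups of three mice were sacrificed at timed intervals and whole blood was drawn by cardiac puncture. Plasma compound levels were measured by LC–MS/MS, and parameters were estimated by a noncompartmental model.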

[23] = Volume of distribution in Wistar Han rat at 4 mg/kg, iv; assay type: ADME, organism-based; design: dose 4 mg/kg, route intravenous; conditions: in vivo; procedure, shortened: as §2
[24] = system: Staphylococcus aureus; assay: Antibacterial activity against methicillin-susceptible Staphylococcus aureus after 18 to 24 hrs by broth microdilution method; assay type: functional; procedure, shortened: as §1
[25] = AUC in Wistar Han rat at 3 mg/kg, iv; assay type: ADME, organism-based; design: dose 3 mg/kg, route intravenous; conditions: plasma
Procedure, shortened: (§6)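 Groups of three Wistar Han rats got a 3 mg/kg iv bolus via a cannulated jugular vein. Serial whole-blood samples were taken at time intervals, and compound in plasma was quantified by LC–MS/MS. Parameters were estimated by a noncompartmental model.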

[26] = Oral bioavailability in Beagle dog at 10 mg/kg; assay type: ADME, organism-based, Canis lupus familiaris; conditions: in vivo; procedure, shortened: as §5
[27] = Clearance in Wistar Han rat at 3 mg/kg, iv; assay type: ADME, organism-based; design: dose 3 mg/kg, route intravenous; conditions: in vivo; procedure, shortened: as §6
[28] = Half life in Wistar Han rat at 3 mg/kg, iv; assay type: ADME, organism-based; design: dose 3 mg/kg, route intravenous; conditions: in vivo; procedure, shortened: as §6
[29] = Volume of distribution in Wistar Han rat at 3 mg/kg, iv; assay type: ADME, organism-based; design: dose 3 mg/kg, route intravenous; conditions: in vivo; procedure, shortened: as §6
[30] = system: Staphylococcus aureus; assay: Antibacterial activity against Staphylococcus aureus ARC516 infected in CD1 mouse neutropenic thigh infection model assessed as 1 log reduction in colony forming unit per […] at 20 mg/kg, ip qd administered 2 hrs post-infection measured 24 hrs post-treatment relative to vehicle treated control; assay type: functional; conditions: route intraperitoneal
Procedure, shortened: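 Mice rendered neutropenic with ip cyclophosphamide (150 mg/kg 4 days and 100 mg/kg 1 day before infection), then infected with MSSA ARC516 at a target 5 × 10⁵ cfu/thigh. Groups of five dosed ip once daily from 2 h post-infection; vehicle group of five. At 24 h after treatment start, thighs homogenized and plated on tryptic soy agar, 37 °C overnight, cfu counted.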

[31] = system: Mus musculus; assay: AUC (infinity) in Staphylococcus aureus ARC516 infected in CD1 mouse neutropenic thigh infection model at 20 mg/kg, ip qd by LC-MS/MS analysis; assay type: ADME, organism-based; design: time infinity, dose 20 mg/kg, route intraperitoneal; conditions: in vivo
Procedure, shortened: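 Exposure in neutropenic CD-1 mice thigh-infected with S. aureus ARC516 (target 5 × 10⁵ cfu/thigh), dosed ip once daily from 2 h post-infection. Groups of three killed at timed intervals; blood taken by cardiac puncture. Plasma drug measured by LC-MS/MS; parameters from a noncompartmental model.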

Sequence of Voltage-gated inwardly rectifying potassium channel KCNH2 (Q12809 whole entry): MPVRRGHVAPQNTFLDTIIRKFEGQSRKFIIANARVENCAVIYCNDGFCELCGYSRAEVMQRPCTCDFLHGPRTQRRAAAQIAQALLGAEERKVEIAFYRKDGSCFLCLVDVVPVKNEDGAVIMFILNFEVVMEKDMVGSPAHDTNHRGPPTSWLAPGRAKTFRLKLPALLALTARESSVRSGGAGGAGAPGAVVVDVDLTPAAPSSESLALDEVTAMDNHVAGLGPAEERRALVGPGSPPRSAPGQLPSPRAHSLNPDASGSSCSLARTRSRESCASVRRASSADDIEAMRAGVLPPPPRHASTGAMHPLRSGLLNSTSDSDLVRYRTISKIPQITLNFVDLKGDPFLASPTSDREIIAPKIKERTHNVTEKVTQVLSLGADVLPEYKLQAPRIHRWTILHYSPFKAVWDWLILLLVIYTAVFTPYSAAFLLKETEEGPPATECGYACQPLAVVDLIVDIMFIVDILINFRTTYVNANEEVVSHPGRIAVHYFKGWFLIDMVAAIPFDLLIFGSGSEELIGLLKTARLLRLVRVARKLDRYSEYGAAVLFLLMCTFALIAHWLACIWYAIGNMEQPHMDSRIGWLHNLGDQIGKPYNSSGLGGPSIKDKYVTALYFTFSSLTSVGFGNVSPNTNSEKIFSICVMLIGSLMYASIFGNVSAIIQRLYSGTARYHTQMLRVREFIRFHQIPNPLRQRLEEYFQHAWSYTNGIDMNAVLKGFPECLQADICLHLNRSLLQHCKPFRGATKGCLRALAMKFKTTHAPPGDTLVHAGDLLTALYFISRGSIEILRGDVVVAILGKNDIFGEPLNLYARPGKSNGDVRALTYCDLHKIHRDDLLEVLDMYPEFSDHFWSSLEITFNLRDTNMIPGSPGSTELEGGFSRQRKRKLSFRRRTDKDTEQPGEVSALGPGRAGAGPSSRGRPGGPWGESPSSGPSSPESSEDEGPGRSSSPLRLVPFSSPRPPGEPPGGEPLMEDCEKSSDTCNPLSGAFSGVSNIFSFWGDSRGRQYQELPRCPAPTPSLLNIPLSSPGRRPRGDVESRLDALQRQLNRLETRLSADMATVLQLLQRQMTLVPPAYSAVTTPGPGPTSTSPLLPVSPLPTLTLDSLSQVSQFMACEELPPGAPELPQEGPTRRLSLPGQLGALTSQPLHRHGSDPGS

| Compound | MIC [1] [µg/mL] | MIC [2] [µg/mL] | IC50 [3] [nM] | fraction unbound at 16 h, 10 µM [5] | AUC [9] [ng·h/mL] | logD [13] | Vd [15] [L/kg] | MIC [18] [µg/mL] | half-life [19] [h] | IC50 [20] [nM] | clearance [21] [mL/min/kg] | MIC [24] [µg/mL] | other results |
| --- | --- | --- | --- | --- | --- | --- | --- | --- | --- | --- | --- | --- | --- |
| COc1ccc2ncc(=O)n(CCN3CCC(NCc4cc5c(cn4)OCCO5)CC3)c2c1 | 4 (≈ 8.86 µM) | 0.5 (≈ 1.11 µM) | 5 | 0.57 | 2300 | 0.93 | 11 | 0.06 (≈ 0.133 µM) | 8.3 | 19000 | 21 | 0.02 (≈ 0.0443 µM) | clearance [4]: 338 mL/min/kg; AUC [6]: 190 ng·h/mL; AUC [7]: 1.79 µg/h/mL; FC [8]: 2.79; FC [10]: 1.5; FC [11]: 0.05; AUC [12]: 0.76 µg/h/mL; FC [14]: 1.17; AUC [16]: 0.47 µg/h/mL; half-life [17]: 2.8 h; AUC [22]: 1.17 µg/h/mL; Vd [23]: 32 L/kg |
| N#Cc1ccc2c(c1)N(CCN1CCC(NCc3ccc4c(n3)NC(=O)CO4)CC1)C(=O)CO2 | 2 (≈ 4.32 µM) | 0.25 (≈ 0.541 µM) | 3.2 | – | 3090 | 0.24 | 61 | 0.5 (≈ 1.08 µM) | 166 | – | 7.8 | 0.13 (≈ 0.281 µM) | AUC [25]: 640 ng·h/mL; bioavailability [26]: 64%; clearance [27]: 66 mL/min/kg; half-life [28]: 5.8 h; Vd [29]: 23 L/kg |
| COc1ccc2c(c1)N(CCN1CCC(NCc3ccc4c(n3)NC(=O)CO4)CC1)C(=O)CC2 | > 8 | > 8 | 780 | 0.04 | – | 0.66 | – | > 8 | – | 29000 | – | > 8 | – |
| C[C@H]1COc2c(N3CCN(C)CC3)c(F)cc3c(=O)c(C(=O)O)cn1c23.C[C@H]1COc2c(N3CCN(C)CC3)c(F)cc3c(=O)c(C(=O)O)cn1c23.O [LEVOFLOXACIN] | – | – | – | – | – | – | – | – | – | – | – | – | FC [30]: 1.46; AUC [31]: 2.5 µg/h/mL |
| COc1ccc2c(c1)N(CCN1CCC(NCc3ccc4c(n3)NC(=O)CO4)CC1)C(=O)OC2 | 4 (≈ 8.56 µM) | 0.5 (≈ 1.07 µM) | 4.4 | 0.26 | – | 0.5 | – | 0.5 (≈ 1.07 µM) | – | 42000 | – | 1 (≈ 2.14 µM) | – |
